A selection: hits, their analogues and other compounds. The true share with any hit is near 3.1%.
T cruzi inh: blocks replication of Trypanosoma cruzi; 300,000 compounds, 1.4% hits; T. cruzi beta-gal in NIH3T3, luminescence, 90 h; inhibition, % (no concentration beside the values); AID 1885;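 active = mean inhibition across valid replicates above about 55%, limit read from the data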;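 note: signal also drops with host cell toxicity which is not excluded here; 0% = plate median of DMSO wells and 100% = zero luminescence signal; higher percent means less beta-gal luminescence so fewer parasites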
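Read-out: Parasite load inhibition, % | Test system: Mouse NIH/3T3 fibroblasts infected with β-gal-expressing T. cruzi Tulahuen C4 | Amount: 5,000 cells/well | Medium: DMEM, 2% fetal bovine serum | Signal: GalScreen β-gal luminescence, detergent lysis, 60 min | Timing: 3 h attach, ≥90 h co-culture | Also added: Tulahuen C4 trypomastigotes, 5000/well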
CSC inhib: cancer stem cell inhibition | inhibition, % at 7.5 µM | 300,000 compounds, 1.1% hits | AID 2717 | cancer stem cell-like cells viability, luminescence; in the data active = inhibition above about 75%; tested in HMLE shEcad cells
Beta apoptosis: blocks beta cell apoptosis; INS-1E cytokine-induced death, ATP luminescence, 48 h; percent of positive-control rescue, neutral wells zero; protection from apoptosis, % (no concentration beside the values); 300,000 compounds, 0.8% hits; AID 435005;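 active = Every replicate reaches about 75%, or at least half do and their mean reaches it too, limit read from the data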;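 note: 0% = cytokine-treated negative control wells and 100% = positive control rescue; higher means more ATP so stronger rescue from cytokine killing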
Calb FLC: affects C. albicans growth with fluconazole | C. albicans CaCi-2 + fluconazole, Alamar Blue growth, 48 h | growth inhibition, % (no concentration beside the values) | 300,000 compounds, 0.57% hits | AID 1979;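 active = growth inhibition above about 58% in most replicates, limit read from the data, passing the limit was not always enough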;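 note: all wells also contain fluconazole at 8 µg/ml as a sub-toxic cotreatment; 0% = median of DMSO wells and 100% = median of geldanamycin control wells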
PolyA inh: yeast polyadenylation inhibition | activity score, % at 12 µM | S. cerevisiae SKY197-pL101 polyadenylation reporter, beta-gal luminescence; efflux-impaired pdr1/pdr3 knockout yeast; score 100 = 6 SD above DMSO | 300,000 compounds, 0.02% hits;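 active = lowest replicate activity score at least 50, where 100 means six control SD above control mean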;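 note: yeast exposed to compound for 9 h at 30 °C; higher score means more reporter readthrough which indicates perturbed polyadenylation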
HIF activator: HIF pathway transcriptional activation | U2OS HRE-luciferase reporter, luminescence; normalized: DMSO 0%, desferrioxamine 100% | AID 1910 | activation, % at 7.5 µM (by protocol) | 300,000 compounds, 0.32% hits;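 active = mean activation of at least 10% of the iron chelator positive control signal, with at least half of replicates also reaching 10%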
* = called active by the depositor; ? = inconclusive; / = no result shown.

SMILES	T cruzi inh	CSC inhib	Beta apoptosis	Calb FLC	PolyA inh	HIF activator
Clc1ccc2c(NNc3ccccc3Cl)ccnc2c1	12	7	-3	6	-15	0
O=C(O)c1cccc(-n2cccc2/C=C2/SC(=O)N(CC(=O)N3CCCC3)C2=O)c1	-19	/	-2	-10	30	14*
C#CCOCCOCCOCCNc1nc(N2CCN(C(=O)CCCCCCCCCCNC(=O)Cn3cc(C[C@@H](C)O)nn3)CC2)nc(N2CCN(C(=O)CCCCCCCCCCNC(=O)Cn3cc(C[C@@H](C)O)nn3)CC2)n1	/	63	22	/	/	/
Cc1sc(NC(=O)CN(Cc2ccc(F)cc2)C(=O)C(C)(C)C)c(C(N)=O)c1C	3	1	-3	27	13	0
CN(CC(=O)Nc1ccc(F)c(F)c1F)C(=O)/C=C/c1ccco1	/	-15	-5	/	/	/
O=C(OCC(=O)N1CCC(c2ccccc2)=N1)c1ccc([N+](=O)[O-])s1	55*	-9	3	-5	14	-1
CC1(C)C(C=C(Cl)Cl)C1C(=O)Nc1ccc([N+](=O)[O-])cc1 (stereo not drawn)	/	54	96*	/	/	/
Cc1ccc(C(=O)Nc2nc(C)c(C(=O)Nc3ccc4c(c3)CCC4)s2)cc1	-27	81*	14	-8	8	2
CCOC(=O)C(=NC1CCS(=O)(=O)C1)NNc1ccc(Br)cc1 (stereo not drawn)	9	-8	-1	112*	5	0
C=C(C)COc1ccc(-c2[nH]ncc2-c2ccc(OC)cc2)c(O)c1	7	?	-9	0	-12	0
COc1cc(NC(=O)COc2ccc(-n3ccnc3)cc2)cc(OC)c1	-4	-2	-8	2	3	0
COc1ccccc1CNC(=O)c1cc2c(s1)CS(=O)(=O)C2	5	-2	1	1	-7	0
CC1=C(C#N)C(C(F)(F)F)(C(F)(F)F)N=C(c2ccco2)N1	-7	-13	101*	-17	-4	0
COc1ccccc1NC(=O)c1coc(=O)c(Br)c1	6	29	0	-1	23	1
CC(C)OCCCNC(=O)c1cccc2c1C(=O)c1ccc(Cl)cc1S2(=O)=O	/	-19	1	/	/	/
C=C1CCC(OC(C)=O)C2(C)CCC3C(C)C(=O)OC3C12O (stereo not drawn)	-15	/	/	-16	-7	-1
Cc1[nH]c2ccccc2c1CN1CCN(c2ccccn2)CC1	78*	-10	92*	10	1	0
CCOc1ccc2c(c1)c1nnc(SCC3CCCO3)nc1n2C (stereo not drawn)	34	-13	10	-9	-10	93*
COc1ccc(NS(=O)(=O)c2ccc(/C=C/C(=O)O)cc2)cc1S(=O)(=O)N1CCOCC1	-7	-3	-4	0	9	2
c1ccc(-c2nnc3sc(CN4CCc5ccccc54)cn23)cc1	-29	76*	17	-3	-2	1
Cc1cc(NS(=O)(=O)c2c(C(=O)N3CCOCC3)c(C)n(C)c2C)ccc1Br	8	0	-17	-1	-6	0
O=C(N/N=C\c1c(O)ccc2ccccc12)c1ccc(S(=O)(=O)N2CCCCC2)cc1	58*	100*	97*	?	5	23*
Oc1ccc(N=Nc2ccccc2C(F)(F)F)c2cccnc12	55*	100*	90*	98*	17	-3
CC(C)N(C(=O)c1nn(C)c2c1CSc1ccccc1-2)C1CCCCC1	-14	30	-1	3	-1	2
CS(=O)(=O)Nc1ccccc1C(=O)Nc1cccc(Cl)c1	-3	76*	31	66	-20	0
SMILES	T cruzi inh	CSC inhib	Beta apoptosis	Calb FLC	PolyA inh	HIF activator
COC(=O)Cc1c[nH]c2cccc(OCC(O)CN(Cc3ccccc3)C(C)C)c12 (stereo not drawn)	10	0	-1	1	15	-1
Cc1ccc(-n2cc(CN3CCC(O)(c4ccccn4)CC3)c(-c3ccc(F)cc3)n2)cc1	55*	4	-14	1	-2	-1
CN(C)S(=O)(=O)c1cccc(CSCc2cccc(S(=O)(=O)N(C)C)c2)c1	2	9	108*	-8	-24	-16
Cc1ccc(NC(=O)CN2c3cccc4cccc(c34)S2(=O)=O)cc1S(=O)(=O)N1CCOCC1	0	5	4	-3	15	0
CS(=O)(=O)NCCSCc1c(Cl)cccc1Cl	75*	-17	-4	-5	2	0
Cc1noc(C)c1C(=O)OCC(=O)c1ccc[nH]1	-1	-7	2	2	-12	0
C/C(=N\Nc1nc2ccccc2[nH]1)c1ccc2c(c1)OCCO2	57*	6	19	11	-12	1
Cc1ccc(C(=O)OCn2ncc(Cl)c(Cl)c2=O)cc1	50	/	101*	114*	-68	-3
O=C(CCc1ccc(S(=O)(=O)NCc2ccccc2)cc1)N1CCN(Cc2ccc3c(c2)OCO3)CC1	59*	/	/	-25	2	0
Cc1ccc(C(=O)N/N=C\c2ccc([N+](=O)[O-])o2)cn1	58*	-3	-4	-1	1	-1
COc1cccc(C(C(=O)NC2CCCC2)N(C(=O)c2ccco2)c2ccc(-n3cnnn3)c(C)c2)c1OC (stereo not drawn)	9	-1	0	92*	15	0
CCc1ccc(Nc2n[n+](-c3ccccc3)c(-c3ccc(N(CC)CC)cc3)s2)cc1	58*	34	108*	3	20	5
O=[N+]([O-])c1ccc(Cl)c(-c2ccc(/C=N/n3cnnc3)o2)c1	-14	-4	3	17	2	1
Nc1ccc(C(=O)N/N=C\c2ccc(OC(=O)c3ccccc3Cl)cc2)cc1	2	8	2	79*	-14	-1
O=C(Nc1ccc(-c2cn3ccccc3n2)cc1)c1cccs1	4	18	/	-17	-30	1
CN1C(=O)/C(=C\C(=O)c2cccs2)c2ccccc21	-26	/	/	97*	-83	2
CCOC(=O)c1c2c(n(C)c1C)C(=O)C(=O)c1ccc(Br)cc1-2	-17	121*	57	-33	5	-8
Cc1nc2c(ccc3nc(NC(=O)c4ccc5c(c4)OCCO5)sc32)s1	57*	/	/	23	-7	2
COc1ccc(C2/C=C\CN(C(=O)C3CC3)[C@H](Cc3ccccc3)C(=O)N2Cc2ccc(F)cc2)cc1 (stereo partly drawn)	13	0	86*	17	-16	0
C/C(=N\NC(=O)c1ccc(NS(=O)(=O)c2cccs2)cc1)c1ccncc1	-5	-3	-9	8	25	-1
C=C1CCN([C@@H](CC(C)C)C(=O)Nc2ccc(OC)cc2)S(=O)(=O)c2ccccc21	-1	-7	2	1	-3	-1
O=C(CNC(=S)N(Cc1ccccc1)Cc1ccccc1F)NCCc1ccc(Cl)cc1	85*	?	13	3	-26	-1
CCCc1cc(=O)oc2cc(C)cc(OCC(=O)Nc3cccnc3)c12	15	-5	12	-8	-9	0
COc1ccc2c(c1)[nH]c1c(N3CCSCC3)ncnc12	-1	-4	3	-6	10	-1
O=S(=O)(Nc1c(S(=O)(=O)c2ccccc2)c2nc3ccccc3nc2n1C1CCCCC1)c1ccccc1	0	106*	2	-2	-6	0
O=C(NCCc1ccccc1)c1ccco1	-19	-6	-8	5	5	2
CN(C)c1nc(N)ncc1-c1ccc(Oc2ccccc2)cc1	70*	-8	3	45	-21	0

Screening results as filed in PubChem BioAssay.
